# Source: PubChem BioAssay
# FAS TE block – FAS thioesterase (human) inhibition; P49327; recombinant FAS-TE, OMFH fluorogenic substrate, fluorescence endpoint; inhibition, % at 15 µM; hit rate 0.67% among 360,000; AID 602261;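 active = compounds whose normalised, plate-corrected inhibition of enzyme fluorescence in the single-dose primary screen is 50% or more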;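 note: 0% = DMSO with enzyme and 100% = substrate without enzyme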
# SENP1 FRET inh – SENP1 (human) catalytic domain inhibition; AID 624204; hit rate 0.21% among 360,000; Q9P0U3; recombinant SENP1 catalytic domain, CyPet-SUMO1-YPet FRET cleavage; inhibition, % at 10 µM;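 active = inhibition at least 30% at 10 µM, raw YFP signal under a set limit, fluorescence ratio 0.5 to 1.5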;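 note: 0% = enzyme with DMSO and 100% = no enzyme wells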
# Target sequence (Q9P0U3 419-644 limits assumed): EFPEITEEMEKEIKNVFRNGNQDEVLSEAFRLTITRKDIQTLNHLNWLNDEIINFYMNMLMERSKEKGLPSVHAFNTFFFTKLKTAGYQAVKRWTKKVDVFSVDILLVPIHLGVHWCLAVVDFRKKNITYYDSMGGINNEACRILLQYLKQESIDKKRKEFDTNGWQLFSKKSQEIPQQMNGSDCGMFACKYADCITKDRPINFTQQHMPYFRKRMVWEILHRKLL
#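 System: Recombinant human SENP1 catalytic domain, His6-tagged | Incubation: Enzyme reaction for 50 min at room temperature, dark | Medium: Tris pH 8 with BME, BSA, NP40 and catalase | Also added: 25 nM SUMO1 FRET substrate | Compound: 10 µM single point, 0.5% DMSO | Measured by: FRET fluorescence in CFP and YFP emission channels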
# NR3A LBD binder – modulators (binders) of human NR3A ligand-binding domain. NR3A LBD differential scanning fluorimetry, Tm shift; 0% = protein alone, 100% = glycine-bound protein. Tm shift relative to glycine control, % at 25 µM. hit rate 2.5% among 340,000. AID 1259313;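 active = melting temperature shift of at least 10% of the positive control shift, at one fixed dose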
# iPSC survival up – increases survival of single human iPS cells; hit rate 0.044% among 360,000; hiPSC single-cell survival, ATPlite luminescence; 100% = ROCK inhibitor wells, 0% = DMSO; survival enhancement, % at 20 µM; AID 602274; in the data active = survival enhancement above about 18%;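 note: cells exposed to compounds for 16 hours before the ATP read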
# Arrestin-AP2 inh – inhibitors of human beta-arrestin and AP2 interaction; FITC-arrestin peptide / GST-AP2 beads, flow cytometry; AP2 beta2 appendage carries R879A mutation; inhibition, % at 10 µM; hit rate 0.31% among 340,000; AID 504490;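 active = inhibition above a set limit, near 3 SD of compounds lacking own fluorescence, cut at about 54% in these data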;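 note: plate controls were DMSO wells for no effect and 5 µM unlabelled arrestin peptide for full effect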
#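 System: GST-AP2 R879A glutathione beads. Medium: PBS with 0.05% Tween 20 and 0.1% BSA. Also added: FITC-arrestin peptide, 50 nM. Incubation: 12 min plus 1 h, RT. Measured by: high-throughput flow cytometry of beads, ex 488, em 535 nm. Evaluation: percent drop in bead-associated FITC signal.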
# Cardio protect – protects H9c2 cardiomyocytes from peroxide injury. H2O2 injury protection, ATPLite, 2 h. protection from H2O2 cell death, % at 20 µM. hit rate 0.63% among 360,000;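 active = compounds giving at least 50% protection of heart cells from peroxide-induced death in the single-dose screen, raw or plate-pattern-corrected value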;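 note: 0% = DMSO wells with peroxide and 100% = DMSO wells without peroxide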
# * marks the source's active call; other numbers are inactive results; nt = no result given. Sampled rows, rich in hits. Any-hit rate of the full collection: about 4%.
SMILES,FAS TE block,SENP1 FRET inh,NR3A LBD binder,iPSC survival up,Arrestin-AP2 inh,Cardio protect
C=CCNC(=O)N1CCc2[nH]c3ccc(F)cc3c2C1,-22.6,-26.4,-0.2,-0.5,-5.9,7.6
CCOc1ccc2nc(N/C(N)=N/C(=S)Nc3ccc(OC)cc3)nc(C)c2c1,44.0,-1.7,27.3*,-0.4,8.6,16.3
Oc1cccc(/C=C/c2ccc3cccc(O)c3n2)c1,7.2,0.4,20.3*,-0.2,3.1,-5.3
Cc1csc(N(C(=O)c2cccc(S(=O)(=O)N3CCCC3)c2)c2ccccc2)n1,5.4,-1.1,0.7,-0.1,-14.1,-10.6
O=C(Nc1ccc(C(=O)N2CCCCC2)cc1)Nc1cccc(Cl)c1,-1.6,2.3,13.4*,-0.4,-18.6,-12.9
O=C(Cc1cccc2ccccc12)NC(NC(=S)Nc1ccccc1Cl)C(Cl)(Cl)Cl (configuration not stated),5.9,-0.6,19.5*,-2.2,-7.3,-12.7
CN(Cc1cnn(-c2ccc(F)cc2)c1)C(=O)[C@H]1O[C@@H](n2cnc3c(N)ncnc32)[C@H](O)[C@@H]1O,-6.8,0.5,nt,0.1,nt,4.4
CCN1/C(=C/c2ccc3ccccc3[n+]2CC)C=Cc2ccccc21,0.5,63.1*,-0.9,-4.5,4.6,-33.7
O=C(/C=C/c1ccccc1)Nc1cccc(C(=O)NCCCCc2ccccc2)c1,11.9,0.6,26.9*,3.3,-7.6,-11.1
O=C(Nc1ccc(F)cc1)C(c1cc2ccccc2o1)N1CCN(c2ccncc2)CC1 (configuration not stated),nt,-2.3,nt,nt,nt,nt
O=C1NC(Cc2ccc(O)cc2)c2nc3cc(F)c(F)cc3c(=O)n2-c2cc3ccccc3cc21 (configuration not stated),18.3,-4.4,nt,0.3,nt,17.5
OC(c1ccccc1)c1nc(-c2cncnc2)cs1 (configuration not stated),-7.3,1.4,nt,-1.2,nt,-1.9
N/C(=N\OC(=O)c1ccccc1)C(Cc1ccccc1)C(=O)NOC(=O)c1ccccc1 (configuration not stated),-4.3,-3.5,0.8,2.2,25.9,0.0
COc1ccc(NC(=S)NC(NC(=O)c2cccc(Cl)c2)C(Cl)(Cl)Cl)c([N+](=O)[O-])c1 (configuration not stated),22.9,-0.5,12.6*,1.6,7.1,-15.9
CCCNC(=O)C1(C)CCN(Cc2noc(-c3ccccc3OC)n2)C1 (configuration not stated),-3.5,0.2,nt,-1.1,nt,-6.5
COc1ccc(NC(=O)c2cc(-c3cc(C)c(C)cc3O)n[nH]2)c(OC)c1,2.7,-0.8,42.0*,-0.8,6.0,-9.2
CN(C)S(=O)(=O)Oc1cccc(C(=O)Nc2ccc(Cl)c(Cl)c2)c1,41.4,-1.6,9.0,-2.9,16.6,-24.2
COc1cccc(C(O)c2nc(-c3cccc(C(F)(F)F)c3)cs2)c1 (configuration not stated),24.9,-2.3,nt,2.6,nt,-14.8
N=c1c2c(-c3ccccc3)c(-c3ccccc3)oc2ncn1CCN1CCOCC1,6.7,-0.6,-2.2,2.6,6.1,28.2
COc1ccc(-c2[nH]ncc2-c2nc(C)cs2)c(O)c1,-8.8,-0.6,1.1,0.4,9.7,3.2
CC(=O)c1ccc(N2C(=O)C3C(C2=O)C(C(=O)c2ccc(Cl)cc2)N2CCCC32)cc1 (configuration not stated),nt,nt,-3.0,nt,nt,nt
Cc1nnc(N2CCC(C(=O)N3CCCCC3)CC2)c2nn(-c3ccc(Cl)cc3)c(C)c12,-1.2,1.8,-3.0,-0.1,8.1,14.8
O=C(N/N=C/c1cccs1)c1c[nH]c2ccccc12,-7.4,0.2,14.3*,1.6,-0.4,-3.4
O=c1[nH]c(-c2cccnc2)nc2ccccc12,-9.9,-18.7,2.5,-1.5,15.0,47.0*
CC(=O)Nc1ccc(C(=O)Nc2ccc(S(=O)(=O)N3CCCCC3)cc2)cc1,-2.8,1.0,23.3*,2.3,-2.2,-0.1
SMILES,FAS TE block,SENP1 FRET inh,NR3A LBD binder,iPSC survival up,Arrestin-AP2 inh,Cardio protect
CCCC(=O)N1CCCC1(C)C(=O)NCc1ccc(SC)cc1 (configuration not stated),-3.5,-0.3,nt,2.2,nt,-0.1
O=C(CNc1ccccc1)N/N=C/c1c(O)ccc2ccccc12,16.6,-82.8,20.2*,0.5,14.3,27.1
O=C1/C(=C\c2ccc(O)cc2)SC(=S)N1c1cccnc1,-6.3,80.8*,29.3*,-1.2,2.7,-2.1
Clc1ccccc1CNCc1ccc2c(c1)OCO2,-3.4,-1.1,nt,0.6,nt,-0.3
CC1CCCC(NC(=O)COC(=O)c2ccccc2Sc2ccccc2C#N)C1C (configuration not stated),-1.7,4.1,16.0*,0.6,8.2,2.9
Cc1cc(C(=O)N/N=C/c2ccc(-c3ccc(C)c(Cl)c3)o2)n[nH]1,10.9,-19.9,14.6*,-0.6,-11.1,-3.9
Cc1ccc(NC2Sc3ccccc3NC2=O)cc1 (configuration not stated),6.0,-3.0,12.8*,-1.2,-27.6,-9.5
O=C(NC1CCCCC1)C(c1ccncc1)n1c(=O)c(-c2cc3ccccc3[nH]2)nc2ccccc21 (configuration not stated),nt,-17.0,nt,nt,nt,nt
c1ccc(-c2cc(-c3nn4c(-c5ccco5)nnc4s3)c3ccccc3n2)cc1,11.8,0.8,1.3,5.2,10.5,43.1
O=C(Nc1cccc(O)c1)c1cc(-c2ccccc2Cl)on1,5.0,-0.6,29.9*,-0.8,-13.7,-19.2
CCN1C(=O)CSc2ccc(C(=O)NCc3ccccc3)cc21,-0.5,1.7,-3.0,0.6,3.3,-3.2
CCOC(=O)CN1C(=O)S/C(=C\c2ccc(-c3ccc(C(=O)O)c(Cl)c3)o2)C1=O,3.9,-23.8,3.8,0.0,30.0,2.0
OC[C@H]1O[C@@H](c2nc(-c3ccc(Br)cc3)no2)C[C@@H]1O,-7.9,-0.3,nt,-2.0,nt,-1.4
O=C(O)c1ccc(CN(c2ccccn2)S(=O)(=O)c2ccccc2)cc1,-3.9,2.0,0.7,0.1,-1.5,-1.3
CCCn1c(C(C)Nc2nc(-c3ccc(Cl)c([N+](=O)[O-])c3)cs2)nc2ccccc21 (configuration not stated),28.0,2.0,5.8,-1.0,2.8,-2.2
O=c1[nH]c2ccc(NC(=S)Nc3ccc(Cl)cc3Cl)cc2[nH]1,-5.4,-0.5,0.1,0.9,4.2,9.1
O=C(N/N=C/c1ccncc1)c1cc(-c2ccc(Br)s2)[nH]n1,-9.2,-0.7,17.4*,-0.2,1.9,9.3
CC12CCC(CC1O)C2C(=O)O (configuration not stated),-6.6,4.1,nt,-1.7,nt,-0.2
NC(=O)c1ccccc1NC(=O)Nc1cccc(Cl)c1,-3.8,0.5,28.1*,-1.3,-6.7,-0.5
CC(C)c1ccc(NC(=O)c2ccc(NS(C)(=O)=O)cc2)cc1,0.3,2.0,19.8*,2.3,-9.1,-1.2
